Test results published in ChEMBL document CHEMBL1154674, “Synthesis and evaluation of three 18F-labeled aminophenylbenzothiazoles as amyloid imaging agents” (J Med Chem, 2009).

Assays:
Type in all cases: ADME, organism-based, Macaca mulatta
[1] = Drug level in normal rhesus monkey parietal cortex assessed as standard uptake value at 96.3 MBq, iv after 27.5 mins by microPET; conditions: in vivo
[2] = Drug level in normal rhesus monkey thalamus assessed as standard uptake value at 96.3 MBq, iv after 0.5 mins by microPET; conditions: in vivo
[3] = Drug level in normal rhesus monkey thalamus assessed as standard uptake value at 96.3 MBq, iv after 17.5 mins by microPET; conditions: in vivo
[4] = Drug level in normal rhesus monkey thalamus assessed as standard uptake value at 96.3 MBq, iv after 47.5 mins by microPET; conditions: in vivo
[5] = Drug level in normal rhesus monkey pons assessed as standard uptake value at 96.3 MBq, iv after 42.5 mins by microPET; conditions: in vivo
[6] = Drug level in normal rhesus monkey pons assessed as standard uptake value at 96.3 MBq, iv after 135 mins by microPET; conditions: in vivo, 2.25 h
[7] = Drug level in normal rhesus monkey cerebellum assessed as standard uptake value at 96.3 MBq, iv after 32.5 mins by microPET; conditions: in vivo
Method in brief: (§1)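 One normal rhesus monkey, each tracer given iv via the vena saphena (81.2, 96.3 or 109.4 MBq), with 1 day between tracer injections. Dynamic brain μPET over 180 min used frames of 5 × 60 s, 5 × 120 s, 9 × 300 s and 12 × 600 s. Images were reconstructed by filtered back projection with a RAMP filter. Regional time-activity curves were expressed as SUV.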

[8] = Drug level in normal rhesus monkey frontal cortex assessed as standard uptake value at 96.3 MBq, iv after 10 mins by microPET; conditions: in vivo
[9] = Drug level in normal rhesus monkey frontal cortex assessed as standard uptake value at 96.3 MBq, iv after 14 mins by microPET; conditions: in vivo
[10] = Drug level in normal rhesus monkey frontal cortex assessed as standard uptake value at 96.3 MBq, iv after 42.5 mins by microPET; conditions: in vivo
[11] = Drug level in normal rhesus monkey frontal cortex assessed as standard uptake value at 96.3 MBq, iv after 125 mins by microPET; conditions: in vivo
[12] = Drug level in normal rhesus monkey pons assessed as standard uptake value at 81.2 MBq, iv after 8 mins by microPET; conditions: in vivo
[13] = Drug level in normal rhesus monkey pons assessed as standard uptake value at 81.2 MBq, iv after 14 mins by microPET; conditions: in vivo
[14] = Drug level in normal rhesus monkey pons assessed as standard uptake value at 81.2 MBq, iv after 37.5 mins by microPET; conditions: in vivo, 0.625 h
[15] = Drug level in normal rhesus monkey parietal cortex assessed as standard uptake value at 81.2 MBq, iv after 6 mins by microPET; conditions: in vivo, 0.1 h
[16] = Drug level in normal rhesus monkey white matter assessed as standard uptake value at 81.2 MBq, iv after 0.5 mins by microPET; conditions: in vivo
[17] = Drug level in normal rhesus monkey white matter assessed as standard uptake value at 81.2 MBq, iv after 42.5 mins by microPET; conditions: in vivo
[18] = Drug level in normal rhesus monkey cerebellum assessed as standard uptake value at 81.2 MBq, iv after 47.5 mins by microPET; conditions: in vivo; method in brief: as §1
[19] = Drug level in normal rhesus monkey frontal cortex assessed as standard uptake value at 81.2 MBq, iv after 1.5 mins by microPET; conditions: in vivo, 0.025 h
Method in brief: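 Single normal rhesus monkey; each tracer given iv via the vena saphena, with 1 day between tracer injections. Dynamic μPET ran 180 min (5×60 s, 5×120 s, 9×300 s, 12×600 s). Images were reconstructed by filtered back projection with a RAMP filter. Regional time-activity curves were expressed as SUV.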

[20] = Drug level in normal rhesus monkey frontal cortex assessed as standard uptake value at 81.2 MBq, iv after 27.5 mins by microPET; conditions: in vivo
[21] = Drug level in normal rhesus monkey cerebellum assessed as standard uptake value at 152.9 MBq, iv after 3.5 mins by microPET; conditions: in vivo
Method in brief: (§2)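 One normal rhesus monkey received each tracer via the vena saphena, with 1 day between injections. Dynamic μPET ran 180 min for 18F tracers (5×60 s, 5×120 s, 9×300 s, 12×600 s) and 90 min for the 11C tracer (5×60 s, 5×120 s, 9×300 s, 3×600 s). Filtered back-projection reconstruction (RAMP filter) was used. Time-activity curves were drawn to give regional SUV.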

[22] = Drug level in normal rhesus monkey cerebellum assessed as standard uptake value at 152.9 MBq, iv after 32.5 mins by microPET; conditions: in vivo
Method in brief: (§3)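 Single normal rhesus monkey; tracer given iv via the vena saphena, 1 day apart from the other tracer injections. Dynamic μPET ran 90 min (5×60 s, 5×120 s, 9×300 s, 3×600 s). Images were reconstructed by filtered back projection with a RAMP filter. Regional time-activity curves were expressed as SUV.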

[23] = Drug level in normal rhesus monkey cerebellum assessed as standard uptake value at 152.9 MBq, iv after 42.5 mins by microPET; conditions: in vivo; method in brief: as §2
[24] = Drug level in normal rhesus monkey cerebellum assessed as standard uptake value at 152.9 MBq, iv after 52.5 mins by microPET; conditions: in vivo, 0.875 h; method in brief: as §2
[25] = Drug level in normal rhesus monkey frontal cortex assessed as standard uptake value at 152.9 MBq, iv after 12 mins by microPET; conditions: in vivo, 0.2 h; method in brief: as §3
[26] = Drug level in normal rhesus monkey white matter assessed as standard uptake value at 152.9 MBq, iv after 1.5 mins by microPET; conditions: in vivo, 0.025 h
[27] = Drug level in normal rhesus monkey white matter assessed as standard uptake value at 152.9 MBq, iv after 6 mins by microPET; conditions: in vivo, 0.1 h
[28] = Drug level in normal rhesus monkey white matter assessed as standard uptake value at 152.9 MBq, iv after 52.5 mins by microPET; conditions: in vivo, 0.875 h
[29] = Drug level in normal rhesus monkey thalamus assessed as standard uptake value at 152.9 MBq, iv after 0.5 mins by microPET; conditions: in vivo
[30] = Drug level in normal rhesus monkey pons assessed as standard uptake value at 152.9 MBq, iv after 27.5 mins by microPET; conditions: in vivo
[31] = Drug level in normal rhesus monkey parietal cortex assessed as standard uptake value at 152.9 MBq, iv after 42.5 mins by microPET; conditions: in vivo
[32] = Drug level in normal rhesus monkey pons assessed as standard uptake value at 109.4 MBq, iv after 105 mins by microPET; conditions: in vivo, 1.75 h
[33] = Drug level in normal rhesus monkey frontal cortex assessed as standard uptake value at 109.4 MBq, iv after 81 mins by microPET; conditions: in vivo, 1.35 h
[34] = Drug level in normal rhesus monkey white matter assessed as standard uptake value at 109.4 MBq, iv after 117 mins by microPET; conditions: in vivo, 1.95 h
[35] = Drug level in normal rhesus monkey thalamus assessed as standard uptake value at 109.4 MBq, iv after 87 mins by microPET; conditions: in vivo, 1.45 h
[36] = Drug level in normal rhesus monkey parietal cortex assessed as standard uptake value at 109.4 MBq, iv after 4.5 mins by microPET; conditions: in vivo, 0.075 h

CN(C)c1ccc2nc(-c3ccc([18F])cc3)sc2c1
SUV [1]: 1.99
SUV [2]: 0.63
SUV [3]: 2.3
SUV [4]: 2.25
SUV [5]: 1.7
SUV [6]: 1.92
SUV [7]: 1.46
SUV [8]: 2.13
SUV [9]: 2.19
SUV [10]: 1.96
SUV [11]: 1.54

CNc1ccc2nc(-c3ccc([18F])cc3)sc2c1
SUV [12]: 5.089
SUV [13]: 4.757
SUV [14]: 5.487
SUV [15]: 4.972
SUV [16]: 0.621
SUV [17]: 3.757
SUV [18]: 1.883
SUV [19]: 3.245
SUV [20]: 5.784

[11CH3]Nc1ccc(-c2nc3ccc(O)cc3s2)cc1 [PITTSBURGH COMPOUND B]
SUV [21]: 2.17
SUV [22]: 1.143
SUV [23]: 0.936
SUV [24]: 0.813
SUV [25]: 2.027
SUV [26]: 0.292
SUV [27]: 1.364
SUV [28]: 0.937
SUV [29]: 0.038
SUV [30]: 1.583
SUV [31]: 0.906

Nc1ccc2nc(-c3ccc([18F])cc3)sc2c1
SUV [32]: 4.79
SUV [33]: 4.41
SUV [34]: 3.71
SUV [35]: 4.98
SUV [36]: 5.12
